# Measured values: ChEMBL document CHEMBL4406918, “Inhibitory Effects of Multivalent Polypeptides on the Proliferation and Metastasis of Breast Cancer Cells” (ACS Med Chem Lett, 2019)
# The source made the active and inactive calls. No cut-off for these calls is given here.
# Assays:
# 4T1 [1] = assay: Antiproliferative activity against mouse 4T1 cells incubated for 24 hrs by MTT assay; format: functional, cell-based; conditions: 4T1, 24 h
# In short: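 MTT viability assay on 4T1 cells after 24 h treatment. Concentrations included 0.1 mM and 0.2 mM, and IC50 was taken from the viability curve. Mean ± SD, n = 6.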
# 4T1 [2] = assay: Antitumour activity against mouse 4T1 cells xenografted in BALB/c mouse assessed as increase in cytotoxic tumor cell death at 10 mg/kg administered intratumorally and measured after 24 days by H and E staining based inverted optical microscopic method; format: functional, organism-based
# In short: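 BALB/c mice bearing subcutaneous 4T1 tumours received 6 doses at 10 mg/kg body weight, matched for YSL monomer molar amount, with saline as control. Tumour sections were stained for H&E, CD31, Ki-67 and TUNEL. n = 5.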
# 4T1 [3] = assay: Inhibition of cell migration in mouse 4T1 cells assessed as migration frequency at 10^-5 mM incubated for 24 hrs by crystal violet staining based transwell assay relative to control; format: functional; set-up: scale not given: the % may be the effect or the level left
# In short: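 Transwell migration assay on 4T1 cells after 24 h treatment. Rate was quantified from cell numbers on the underside of the porous membrane. Mean ± SD, n = 3.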
# 4T1 [4] = assay: Induction of cell death in mouse 4T1 cells incubated for 24 hrs by PI staining based inverted microscopic method; format: functional
# In short: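 Live–dead staining of 4T1 cells after 24 h exposure to 0.4 mM, read by PI staining. A 0.8 mM level was also examined.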
# 4T1 [5] = assay: Inhibition of metastasis in mouse 4T1 cells assessed as disruption in F-actin arrangement at 10^-5 mM incubated for 24 hrs by Hoechst 33342 staining based confocal laser scanning microscopic method; format: functional, cell-based
# In short: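 After 24 h treatment, 4T1 cells were stained with Alexa Fluor 488 phalloidin for F-actin and Hoechst 33342 for nuclei, then imaged by fluorescence microscopy to assess cytoskeleton and cell morphology.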
# 4T1 [6] = assay: Induction of apoptosis in mouse 4T1 cells assessed as late apoptotic cells at 10^-3 mM incubated for 24 hrs by Annexin V-FITC/PI based FACS analysis (reference value: 6.62%); format: functional
# 4T1 [7] = assay: Antiinvasive activity in mouse 4T1 cells assessed as cell invasion rate at 10^-5 mM incubated for 24 hrs by crystal violet staining based matrigel invasion assay relative to control; conditions: 4T1, 24 h
# Erythrocyte = assay: Hemolytic activity in BALB/c mouse RBC at 3.2 mM incubated for 2 hrs by UV-Vis spectrophotometric analysis; format: ADME, cell-based; conditions: 3200 µM
# In short: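 Hemolysis assay on red blood cells with dendrimers up to 3.2 mM. Result is expressed as hemolysis rate, with under 5% taken as acceptable.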
# 4T1 [8] = assay: Inhibition of cell migration in mouse 4T1 cells assessed as wound closure rate at 10^-5 mM measured up to 36 hrs by inverted optical microscopic method based wound healing assay (reference value: 82%); format: functional; set-up: scale not given: the % may be the effect or the level left; conditions: at 10 nM
# 4T1 [9] = assay: Induction of cell cycle arrest in mouse 4T1 cells assessed as accumulation at S phase at 10^-3 mM incubated for 24 hrs by PI staining based flow cytometric analysis (Rvb =42.35%); format: functional; conditions: at 0.001 mM
# 4T1 [10] = assay: Induction of cell cycle arrest in mouse 4T1 cells assessed as accumulation at G2/M phase at 10^-3 mM incubated for 24 hrs by PI staining based flow cytometric analysis (reference value: 19.82%); format: functional
# 4T1 [11] = assay: Induction of apoptosis in mouse 4T1 cells assessed as necrotic cells at 10^-3 mM incubated for 24 hrs by Annexin V-FITC/PI based FACS analysis (reference value: 0.47%); format: functional
# 4T1 [12] = assay: Induction of cell cycle arrest in mouse 4T1 cells assessed as accumulation at G0/G1 phase at 10^-3 mM incubated for 24 hrs by PI staining based flow cytometric analysis (reference value: 37.78%); format: functional
# 4T1 [13] = assay: Induction of apoptosis in mouse 4T1 cells assessed as early apoptotic cells at 10^-3 mM incubated for 24 hrs by Annexin V-FITC/PI based FACS analysis (reference value: 0.76%); format: functional
# 4T1 [14] = assay: Induction of apoptosis in mouse 4T1 cells assessed as viable cells at 10^-3 mM incubated for 24 hrs by Annexin V-FITC/PI based FACS analysis (reference value: 92.2%); format: functional; conditions: 4T1, 24 h, read-out: Activity
# 4T1 [15] = assay: Inhibition of metastasis in mouse 4T1 cells assessed as formation of pseudopods at 10^-5 mM incubated for 24 hrs by SEM analysis; format: functional, cell-based
# In short: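 4T1 cells treated 24 h, then imaged by scanning electron microscopy for pseudopod formation. Dendrimers were tested at 0.2 mM and the reference at 10–5 mM.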
smiles,measurement,setting,value
CC(=O)O[C@H]1C(=O)[C@@]2(C)[C@H]([C@H](OC(=O)c3ccccc3)[C@]3(O)C[C@H](OC(=O)[C@H](O)[C@@H](NC(=O)c4ccccc4)c4ccccc4)C(C)=C1C3(C)C)[C@]1(OC(C)=O)CO[C@@H]1C[C@@H]2O [PACLITAXEL],IC50,4T1 [1],1000 nM
same,Activity,4T1 [2],Active
same,Activity,4T1 [3],30%
same,Activity,4T1 [4],Dose-dependent effect
same,inhibition,4T1 [5],Active
same,Activity,4T1 [6],36.9%
same,invasion rate at 0.01 µM,4T1 [7],34%
same,Activity,Erythrocyte,Non-Toxic
same,Activity,4T1 [8],43%
same,Activity,4T1 [9],44.64%
same,Activity,4T1 [10],13.02%
same,Activity,4T1 [11],0.62%
same,Activity,4T1 [12],42.35%
same,Activity,4T1 [13],0.77%
same,viability at 1 µM,4T1 [14],61.7%
same,inhibition,4T1 [15],inactive
